The source of these data is ChEMBL document CHEMBL1124914, “Novel inhibitors of human renin. Cyclic peptides based on the tetrapeptide sequence Glu-D-Phe-Lys-D-Trp” (J Med Chem, 1990).

The target of test [1] is T1, Renin (Homo sapiens) (UniProt P00797).
T1 sequence (whole entry): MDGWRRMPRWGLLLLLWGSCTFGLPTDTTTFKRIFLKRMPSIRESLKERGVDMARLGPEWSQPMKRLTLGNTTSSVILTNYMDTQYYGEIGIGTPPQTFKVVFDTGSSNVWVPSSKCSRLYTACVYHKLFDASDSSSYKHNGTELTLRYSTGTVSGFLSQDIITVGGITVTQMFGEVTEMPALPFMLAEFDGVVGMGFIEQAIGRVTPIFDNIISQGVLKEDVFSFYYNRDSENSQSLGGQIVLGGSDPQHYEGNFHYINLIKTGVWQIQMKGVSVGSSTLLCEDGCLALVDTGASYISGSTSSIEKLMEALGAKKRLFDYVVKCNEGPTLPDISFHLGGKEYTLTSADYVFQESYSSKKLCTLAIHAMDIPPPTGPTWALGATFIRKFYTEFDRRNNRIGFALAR
Kind of test: Tested for inhibition against human renin at a concentration of 100 uM. A digest of the protocol: (§1)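 Partially purified human renal renin with human angiotensinogen partially purified from volunteer plasma (ammonium sulfate fractionation, DEAE-Sephacel). Final mix: 50 mM phosphate pH 7.0, 3 mM EDTA, 3 mM 8-hydroxyquinoline, 0.5 mM PMSF, 0.1% azide, 0.1% BSA, 1% DMSO. […] Incubation 120 min at 30 °C, stopped on ice. Angiotensin I measured by radioimmunoassay; percent inhibition of vehicle control rate.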

In the next test the target is T2, Renin (Homo sapiens, UniProt P00797).
T2 sequence (P00797 whole entry): T1 sequence (whole entry)
Description: Inhibitory activity against human renin. The method, boiled down: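 Partially purified human renal renin with human angiotensinogen partially purified from volunteer plasma (ammonium sulfate fractionation, DEAE-Sephacel). Final mix: 50 mM phosphate pH 7.0, 3 mM EDTA, 3 mM 8-hydroxyquinoline, 0.5 mM PMSF, 0.1% azide, 0.1% BSA, 1% DMSO. Incubation 120 min at 30 °C, stopped on ice. Angiotensin I measured by radioimmunoassay; percent inhibition of vehicle control rate.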

Test [2] addresses T1, Renin (Homo sapiens). Description: Tested for inhibition against human renin at a concentration of 1 uM. The method, boiled down:
as §1

Test [3] concerns the target T1, Renin (Homo sapiens). Description: Tested for inhibition against human renin at a concentration of 100 uM; Inactive. A digest of the protocol:
as §1

A further test concerns the target Renin (Sus scrofa). Kind of test: Inhibitory activity against porcine renin.
For test [4], the target named is T1, Renin (Homo sapiens). Kind of test: Ratio of inhibitory activity of porcine renin to that of human renin. The conditions noted are these: Sus scrofa.
The target in test [5] is T1, Renin (Homo sapiens). Kind of test: Tested for inhibition against human renin at a concentration of 10 uM. The method, boiled down: as §1

pIC50: −log10 of the molar value. Activity calls are given as the source filed them. No cut-off for these calls is given here.

Turning to `COC(=O)[C@H](CC(C)C)NC(=O)C(Cc1c[nH]c2ccccc12)NC(=O)[C@H](CCCN)N1C(=O)CC[C@H](NC(=O)OCc2ccccc2)C(=O)N[C@@H](Cc2ccccc2)C1=O` (stereo in doubt), on Renin (Homo sapiens) [1], the inhibition (usually how much of the control response was suppressed) came out at 42%.

For the compound `CNC(=O)[C@H](CC(C)C)NC(=O)C(Cc1c[nH]c2ccccc12)NC(=O)[C@H](CCCCN)N1C(=O)CC[C@@H](NC(=O)OCc2ccccc2)C(=O)N[C@H](Cc2ccccc2)C1=O` (stereo in doubt), the pIC50 (usually the negative decadic logarithm of the IC50, by convention in mol/L) against Renin was 6.47.

In turn, `CC(C)CCNC(=O)C(Cc1c[nH]c2ccccc12)NC(=O)[C@H](CCCCN)N1C(=O)CC[C@@H](NCc2c[nH]c3ccccc23)C(=O)N[C@H](Cc2ccccc2)C1=O` (stereo in doubt) showed a negative-log IC50 (pIC50) at Renin of 5.72.

`CC(C)CCNC(=O)C(Cc1c[nH]c2ccccc12)NC(=O)[C@H](CCCCN)N1C(=O)CC[C@@H](NC(C)C)C(=O)N[C@H](Cc2ccccc2)C1=O` (stereo in doubt): the inhibition against Renin (Homo sapiens) [1] turned out to be 93%; against Renin (Homo sapiens) [2], 30%.

Consider `COC(=O)[C@H](CCSC)NC(=O)[C@H](CC(C)C)NC(=O)C(Cc1c[nH]c2ccccc12)NC(=O)[C@H](CS)NC(=O)[C@H](Cc1ccccc1)NC(=O)[C@H](CS)NC(=O)OC(C)(C)C` (stereo in doubt), for which, at Renin (Homo sapiens) [1], the inhibition was determined as 22%.

With `COC(=O)[C@H](CCCCN)N1C(=O)CC[C@@H](NC(=O)OC(C)(C)C)C(=O)N[C@H](Cc2ccccc2)C1=O`, the inhibition entry on Renin (Homo sapiens) [3] was “inactive”.

Regarding `CC(C)(C)OC(=O)N[C@@H]1CCC(=O)N([C@@H](CCCCN)C(=O)NCCc2c[nH]c3ccccc23)C(=O)[C@@H](Cc2ccccc2)NC1=O`, on Renin (Homo sapiens) [1], the inhibition came to 79%.

Take `CC(C)C[C@H]1NC(=O)C(Cc2c[nH]c3ccccc23)NC(=O)[C@@H](CCCCN)N(C(=O)[C@@H](N)Cc2ccccc2)C1=O` (stereo in doubt): the inhibition result on Renin (Homo sapiens) [3] is “inactive”.

In the case of `COC(=O)[C@H](CC(C)C)NC(=O)C(Cc1c[nH]c2ccccc12)NC(=O)[C@@H](CCCCN)N1C(=O)C[C@H](NC(=O)OCc2ccccc2)C(=O)N[C@H](Cc2ccccc2)C1=O` (stereo in doubt), the inhibition at Renin (Homo sapiens) [1] came out at 32%.

Consider `COC(=O)[C@H](CC(C)C)NC(=O)C(Cc1c[nH]c2ccccc12)NC(=O)[C@H](CCCCN)N1C(=O)CSC[C@@H](NC(=O)OCc2ccccc2)C(=O)N[C@H](Cc2ccccc2)C1=O` (stereo in doubt), for which the inhibition against Renin (Homo sapiens) [1] stood at 53%.

For the compound `COC(=O)C(Cc1c[nH]c2ccccc12)NC(=O)[C@H](CCCCN)N1C(=O)CC[C@@H](NC(=O)OCc2ccccc2)C(=O)N[C@H](Cc2ccccc2)C1=O` (stereo in doubt), the inhibition at Renin (Homo sapiens) [1] was found to be 69.2%.

Consider `CC(C)CCNC(=O)C(Cc1c[nH]c2ccccc12)NC(=O)[C@H](CCCCN)N1C(=O)CC[C@@H](N)C(=O)N[C@H](Cc2ccccc2)C1=O` (stereo in doubt), for which the values for the pIC50 on Renin and against Renin (Sus scrofa) were 6.15 and 4.34, respectively. Further, the Ratio at Renin (Homo sapiens) [4] turned out to be 64.7.

In the case of `CCC(Cc1c[nH]c2ccccc12)NC(=O)[C@H](CCCCN)N1C(=O)CC[C@@H](NC(=O)OC(C)(C)C)C(=O)N[C@H](Cc2ccccc2)C1=O` (some centres not stated), at Renin (Homo sapiens) [1], the inhibition was 41%.

Regarding `COC(=O)[C@@H](CCSC)NC(=O)[C@H](CC(C)C)NC(=O)C(Cc1c[nH]c2ccccc12)NC(=O)[C@H](CCCCN)N1C(=O)CC[C@@H](NC(=O)OCc2ccccc2)C(=O)N[C@H](Cc2ccccc2)C1=O` (stereo in doubt), the negative-log IC50 (pIC50) against Renin is 6.54.

As to `CC(=O)NCSC[C@H]1NC(=O)[C@H](Cc2ccccc2)NC(=O)[C@@H]2CCCN2C(=O)[C@@H](CC(C)C)NC(=O)C(Cc2c[nH]c3ccccc23)NC1=O` (stereo in doubt), the inhibition on Renin (Homo sapiens) [1] was found to be 38%.

`COC(=O)C(CCSC)NC(=O)[C@H](CC(C)C)NC(=O)C(Cc1c[nH]c2ccccc12)NC(=O)[C@H](CCCCN)N1C(=O)CC[C@@H](NC(=O)OCc2ccccc2)C(=O)N[C@H](Cc2ccccc2)C1=O` (stereo in doubt) gave a pIC50 at Renin of 6.35.

`CC[C@@H](C)[C@H](NC(=O)C(Cc1c[nH]c2ccccc12)NC(=O)[C@H](CCCCN)N1C(=O)CC[C@@H](NC(=O)OCc2ccccc2)C(=O)N[C@H](Cc2ccccc2)C1=O)C(=O)NC` (stereo in doubt) had a pIC50 on Renin of 6.09.

With `CC(C)CCNC(=O)C(Cc1c[nH]c2ccccc12)NC(=O)[C@H](CCCCN)N1C(=O)CC[C@@H](NC(=O)OC(C)(C)C)C(=O)N[C@H](Cc2ccccc2)C1=O` (stereo in doubt), the values for the pIC50 on Renin and at Renin (Sus scrofa) were 6.68 and 5.07, respectively. Also, the Ratio on Renin (Homo sapiens) [4] worked out at 40.4.

On to `CC(=O)NCSC[C@H]1NC(=O)[C@H](Cc2ccccc2)NC(=O)CNC(=O)[C@@H](CC(C)C)NC(=O)C(Cc2c[nH]c3ccccc23)NC1=O` (stereo in doubt), for which the inhibition result at Renin (Homo sapiens) [3] is “inactive”.

Regarding `COC(=O)[C@H](CC(C)C)NC(=O)C(Cc1c[nH]c2ccccc12)NC(=O)[C@@H]1CCC(=O)N[C@H](CCCCNC(=O)OCc2ccccc2)C(=O)N[C@@H](Cc2ccccc2)C(=O)N1` (stereo in doubt), the inhibition entry at Renin (Homo sapiens) [3] is “inactive”.

On to `CC(Cc1c[nH]c2ccccc12)NC(=O)[C@H](CCCCN)N1C(=O)CC[C@@H](NC(=O)OC(C)(C)C)C(=O)N[C@H](Cc2ccccc2)C1=O` (some centres not stated), for which the inhibition at Renin (Homo sapiens) [1] stood at 33%.

Consider `CCNC(=O)[C@H](CC(C)C)NC(=O)C(Cc1c[nH]c2ccccc12)NC(=O)[C@H](CCCCN)N1C(=O)CC[C@@H](NC(=O)OCc2ccccc2)C(=O)N[C@H](Cc2ccccc2)C1=O` (stereo in doubt), for which the negative-log IC50 (pIC50) on Renin is 6.07.

On Renin (Homo sapiens) [1], `COC(=O)[C@@H](NC(=O)C(Cc1c[nH]c2ccccc12)NC(=O)[C@H](CCCCN)N1C(=O)CC[C@@H](NC(=O)OCc2ccccc2)C(=O)N[C@H](Cc2ccccc2)C1=O)C1CCCCC1` (stereo in doubt) had an inhibition of 67%.

As to `CC(C)C[C@H]1NC(=O)C(Cc2c[nH]c3ccccc23)NC(=O)[C@@H](CCCCN)N(C(=O)[C@H](Cc2ccccc2)NC(=O)OCc2ccccc2)C1=O` (stereo in doubt), the inhibition entry at Renin (Homo sapiens) [3] was “inactive”.

`CC(C)(C)OC(=O)N[C@@H]1CCC(=O)N([C@@H](CCCCN)C(N)=O)C(=O)[C@@H](Cc2ccccc2)NC1=O`: the inhibition entry on Renin (Homo sapiens) [3] was “inactive”.

With `CC(C)(C)CNC(=O)C(Cc1c[nH]c2ccccc12)NC(=O)[C@H](CCCCN)N1C(=O)CC[C@@H](NC(=O)OCc2ccccc2)C(=O)N[C@H](Cc2ccccc2)C1=O` (stereo in doubt), the pIC50 against Renin was 5.77.

For `COC(=O)[C@@H]1CCCN1C(=O)[C@H](CC(C)C)NC(=O)C(Cc1c[nH]c2ccccc12)NC(=O)[C@H](CCCCN)N1C(=O)CC[C@@H](NC(=O)OCc2ccccc2)C(=O)N[C@H](Cc2ccccc2)C1=O` (stereo in doubt), on Renin (Homo sapiens) [5], the inhibition came out at 76%.

With `CC(C)CCNC(=O)C(Cc1c[nH]c2ccccc12)NC(=O)[C@H](CCCCN)N1C(=O)CC[C@@H](NC(=O)COc2ccccc2)C(=O)N[C@H](Cc2ccccc2)C1=O` (stereo in doubt), the negative logarithm of the IC50 (pIC50) is 6.37 against Renin and 5.09 against Renin (Sus scrofa). Besides, the Ratio at Renin (Homo sapiens) [4] was determined as 19.2.

With `CC(C)CCNC(=O)C(Cc1c[nH]c2ccccc12)NC(=O)[C@H](CCCCN)N1C(=O)CC[C@@H](NCC(C)(C)C)C(=O)N[C@H](Cc2ccccc2)C1=O` (stereo in doubt), the values for the negative logarithm of the IC50 (pIC50) against Renin and at Renin (Sus scrofa) were 7.20 and 5.15, respectively. Moreover, on Renin (Homo sapiens) [4], the Ratio was found to be 113.

On to `COC(=O)[C@H](CC(C)C)NC(=O)C(Cc1c[nH]c2ccccc12)NC(=O)[C@@H](CCCN)N1C(=O)C[C@H](NC(=O)OCc2ccccc2)C(=O)N[C@H](Cc2ccccc2)C1=O` (stereo in doubt), for which the inhibition result on Renin (Homo sapiens) [3] was “inactive”.

`CCC(C)CN[C@@H]1CCC(=O)N([C@@H](CCCCN)C(=O)NC(Cc2c[nH]c3ccccc23)C(=O)NCCC(C)C)C(=O)[C@@H](Cc2ccccc2)NC1=O` (stereo in doubt): the pIC50 at Renin was 6.89.

As for `CC(=O)NCSC[C@H]1NC(=O)[C@H](Cc2ccccc2)NC(=O)CN(C)C(=O)[C@@H](CC(C)C)NC(=O)C(Cc2c[nH]c3ccccc23)NC1=O` (stereo in doubt), the inhibition result on Renin (Homo sapiens) [3] is “inactive”.

Take `CC(=O)NCSC[C@@H]1NC(=O)[C@@H](CC(C)C)NC(=O)C(Cc2c[nH]c3ccccc23)NC(=O)[C@@H](CSCNC(C)=O)NC(=O)[C@H](Cc2ccccc2)NC1=O` (stereo in doubt): the inhibition on Renin (Homo sapiens) [1] came to 56%.
